The values that follow come from ChEMBL document CHEMBL1142174, “Pyrazinoic acid and its n-propyl ester inhibit fatty acid synthase type I in replicating tubercle bacilli” (2007).

Test [1] deals with Mycobacterium tuberculosis variant bovis BCG. Description: Inhibition of fatty acid synthase 1 in Mycobacterium bovis BCG assessed as incorporation of [1-14C]acetate in C16 biosynthesis at 1500 ug/ml at pH 6.0. In outline: (§1)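 M. bovis BCG was exposed to drug in medium at pH 6 or 6.8, then labelled with [1-14C]acetate. Extracted fatty acids were analysed by HPLC for 14C-labelled C16.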

Test [2] has the same test system. Description: Inhibition of fatty acid synthase 1 in Mycobacterium bovis BCG assessed as incorporation of [1-14C]acetate in C16 biosynthesis at 1500 ug/ml at pH 6.8. In outline: as §1

The inhibition is the relative decrease from the control value, in per cent. For the molecule `O=C(O)c1cnccn1` [PYRAZINOIC ACID], the figures for the inhibition in test [1] and in test [2] were 97% and 30%, respectively.
